Rows were chosen to be rich in hits. Some 1.9% of all compounds tested hit in one or more screens of this group.
proCasp7 act – counter-screen: procaspase-7 (human) activation. P55210. recombinant procaspase-7, Ac-DEVD-pNA absorbance 405 nm; D23A/D198A/D206A triple mutant, cannot self-cleave; scale: DMSO 0, 5 µM enzyme 100. activation, % at 8.5 µM. 330,000 compounds, 0.093% hits. AID 463210;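 active = percent activation above the screen-wide mean plus 3 SD, cut at about 25% in these data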
Target sequence (P55210 whole entry D23A/D198A/D206A): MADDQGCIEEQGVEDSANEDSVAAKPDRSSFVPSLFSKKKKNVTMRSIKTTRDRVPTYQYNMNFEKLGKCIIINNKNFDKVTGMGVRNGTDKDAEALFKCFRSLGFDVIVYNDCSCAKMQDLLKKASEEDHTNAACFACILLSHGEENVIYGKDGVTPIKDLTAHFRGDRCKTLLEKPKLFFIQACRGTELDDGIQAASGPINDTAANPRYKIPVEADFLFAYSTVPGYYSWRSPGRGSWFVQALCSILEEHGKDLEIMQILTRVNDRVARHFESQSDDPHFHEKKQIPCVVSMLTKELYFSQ
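Material: Procaspase-7 triple mutant (PC-7 D3A) | Quantity: 2 µM procaspase-7 mutant as dispensed | Reagent: DEVD-pNA substrate | Times: 1 h preincubation, 2 h reaction | Technique: 405 nm absorbance of p-nitroaniline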
proCasp3 act – activates human procaspase-3 | AID 463141 | activation, % at 8.5 µM | 330,000 compounds, 0.11% hits | recombinant procaspase-3 D3A, Ac-DEVD-pNA absorbance 405 nm | P42574;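 active = activation above the mean of all tested compounds plus 3 SD, cut at about 21% in these data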
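Assay system: Procaspase-3 D3A mutant, all three cleavage aspartates alanine. Buffer or medium: Zinc-free HEPES saline buffer with Triton X-100. Times: 1 h compound preincubation, 2 h substrate hydrolysis at 25 °C. Measured by: 405 nm absorbance of p-nitroaniline, reads at 0 and 120 min. Read-out basis: percent activation relative to control range. Replicates: singlicate.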
PHOSPHO1 inh – PHOSPHO1 (human) inhibition; recombinant PHOSPHO1, absorbance phosphatase assay; inhibition, % at 13.3 µM; 290,000 compounds, 1.1% hits; AID 1565; in the data active = inhibition above about 60%
IDE inh – cellular human IDE inhibition | 320,000 compounds, 0.41% hits | HEK cells, FAbetaB cleavage, fluorescence polarization | inhibition, % at 5.59 µM;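 active = percent inhibition above the average of all tested compounds plus 3 SD, set per screening campaign, cut at about 16% in these data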;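 also: IDE supplied by intact live HEK cells; FP after avidin binding of uncleaved biotin substrate so inhibition keeps polarization high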
IDE act – activators of human insulin-degrading enzyme in cells; P14735; HEK cells, FAbeta-B cleavage, fluorescence polarization; 0% vehicle, 100% cell-free pure enzyme wells; activation, % at 5.96 µM; 340,000 compounds, 0.073% hits;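 active = activation above the mean of all tested compounds plus 3 SD, set per screening campaign, cut at about 17% in these data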
UBC13 inh – blocks human UBC13 polyubiquitin chain formation; P61088; TR-FRET; inhibition, % at 20 µM; 330,000 compounds, 0.47% hits; AID 485273; in the data active = inhibition above about 45%, passing the limit was not always enough; inconclusive = no clear call, values can overlap the other calls
Target sequence (P61088 whole entry, looked up): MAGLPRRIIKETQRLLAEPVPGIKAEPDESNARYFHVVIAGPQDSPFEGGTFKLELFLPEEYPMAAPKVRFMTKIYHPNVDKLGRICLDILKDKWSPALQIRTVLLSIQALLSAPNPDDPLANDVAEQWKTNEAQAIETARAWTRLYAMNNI
Casp3 UBC13 ctr – caspase-3 inhibition (UBC13 counter-screen); 1,400 compounds, 4% hits; Recombinant caspase-3, Caspase-Glo 3/7 luminescence, 60 min; shares compounds with UBC13 inh; inhibition, % at 20 µM;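 active = mean inhibition across replicates above about 26%, limit read from the data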
UBC13 conf – confirmation of human UBC13 polyubiquitin inhibitors | shares compounds with UBC13 inh | UBC13 polyubiquitination, TR-FRET, biochemical | inhibition, % at 10 µM | 1,400 compounds, 68% hits; in the data active = inhibition above about 45%; inconclusive = no clear call, values can overlap the other calls
Of the large screens only hits and unclear results are named; the others gave an inactive call (follow-up assays come after a bar, where shown).

CC1CN(c2ccc([N+](=O)[O-])c(NCCOc3ccc(Cl)cc3)c2)CC(C)N1 (stereo unspecified)	none (no result: proCasp7 act, proCasp3 act, IDE inh)
CCN1CCN(C2=C(NS(=O)(=O)c3ccc(NC(C)=O)cc3)C(=O)c3ccccc3C2=O)CC1	none
CC(C)CN1C(=O)NC2(CCCc3ccccc32)C1=O (stereo unspecified)	none
CC1=C(C)CC2C(C1)C(=O)c1ccc(Br)cc1S2(=O)=O (stereo unspecified)	none (no result: PHOSPHO1 inh)
Cc1cc(=O)n2nc(N3CCCC3C(=O)Nc3cccc(F)c3)sc2n1 (stereo unspecified)	none
C#CCOCCOCCOCCNc1nc(N2CCOCC2)nc(N2CCN(C(=O)CCCCCCCCCCNC(=O)Cn3cc(CCCCCN)nn3)CC2)n1	none (no result: PHOSPHO1 inh)
Cc1ccc(C)c(OCC(=O)NCC(c2ccco2)N2CCCCC2)c1 (stereo unspecified)	none (no result: PHOSPHO1 inh)
Cc1cccc(N2C(=O)c3ccc(C(=O)Nc4ccccn4)cc3C2=O)c1	none
O=C(O)CSc1c(-c2ccccc2)c2cc(Cl)ccc2[nH]c1=O	none
CC1CCN(CCNC(=O)c2ccc3c(=O)n(Cc4ccc(Cl)cc4)c(=S)[nH]c3c2)CC1	UBC13 inh 45.3 | Casp3 UBC13 ctr inactive | UBC13 conf 60.9
NC1=NC[C@H](Cc2ccccc2)N1CCCCC1CCCCC1	UBC13 inh 86 | Casp3 UBC13 ctr inactive | UBC13 conf 80
CCOc1ccc(N(C(=O)c2snc(C(N)=O)c2N)C(C(=O)NC2CCCC2)C(C)C)cc1 (stereo unspecified)	UBC13 inh 69.7 | Casp3 UBC13 ctr inactive | UBC13 conf 78.5
C#CCOCCOCCOCCNc1nc(N2CCN(C(=O)CCCCCCCCCCNC(=O)[C@H](CCCCN)n3cc(CCO)nn3)CC2)nc(N2CCN(C(=O)CCCCCCCCCCNC(=O)[C@@H]([C@H](C)O)n3cc(C)nn3)CC2)n1	UBC13 inh 121 (no result: PHOSPHO1 inh) | Casp3 UBC13 ctr inactive | UBC13 conf 122
COc1ccc(-c2n[nH]c(=S)n2-c2cc(OC)ccc2OC)cc1	none
OC[C@@H]1[C@@H](c2ccc(Cl)cc2)C(c2cccc(Cl)c2)=NN1c1ccccc1	none (no result: PHOSPHO1 inh, IDE inh, UBC13 inh)
CC(C)NC(=O)c1ccc2c(=O)n(C3CCCC3)c(=S)[nH]c2c1	none
CCC(=O)N1CCN(c2ccnc3cc(Cl)ccc23)CC1	none
CCOC(=O)CSc1nc2cc(OC)ccc2cc1C#N	none
COc1ccc2sc(N(CCCN(C)C)C(=O)c3ccc(S(=O)(=O)N4CCc5ccccc5C4)cc3)nc2c1	UBC13 inh 75 (no result: PHOSPHO1 inh) | Casp3 UBC13 ctr inactive | UBC13 conf 110
COc1ccc(C2CC(c3ccc(Cl)cc3Cl)n3nc(N)nc3N2)cc1 (stereo unspecified)	none
CCn1c(SCC(=O)c2[nH]c(C)c(C(C)=O)c2C)nnc1-c1ccncc1	none
COc1ccccc1NC(=O)CN1CCC(n2c(C)nc3cc(F)ccc32)CC1	UBC13 inh 104 | Casp3 UBC13 ctr inactive | UBC13 conf 112
CCOC(=O)c1c(NC(C)=O)sc2c(OCC(O)CNC(C)(C)C)c(Br)ccc12 (stereo unspecified)	UBC13 inh 46 | Casp3 UBC13 ctr inactive | UBC13 conf 74
CCOC(=O)CSc1nc2ccccc2c(=O)n1NC(=O)c1ccccc1	UBC13 inh 48 | Casp3 UBC13 ctr inactive | UBC13 conf inactive
O=C(CSc1nc2ccsc2c(=O)n1Cc1ccc(C(=O)O)cc1)NCC1CCCO1 (stereo unspecified)	UBC13 inh 69.1 | Casp3 UBC13 ctr inactive | UBC13 conf 76.6
CCc1ccc(N2CC(C(=O)OCc3nc4ccsc4c(=O)[nH]3)CC2=O)cc1 (stereo unspecified)	none (no result: PHOSPHO1 inh)
CCN(CC)S(=O)(=O)c1ccc(NC(=O)c2ccc(OCC3CCCO3)cc2)cc1 (stereo unspecified)	none (no result: PHOSPHO1 inh)
CCn1c(COc2ccccc2C)nnc1SCC(=O)N1CCN(c2ccccc2)CC1	none
CCc1nn(C(C)C(=O)NCc2cccc(Cl)c2)c(=O)c2cc3occc3n12 (stereo unspecified)	none
O=C(NC1CCSc2ccccc21)c1cccc([N+](=O)[O-])c1 (stereo unspecified)	none
O=C(CSc1ccccc1C(=O)NCCCN1CCCC1=O)NCc1ccco1	UBC13 inh 50 | Casp3 UBC13 ctr inactive | UBC13 conf inactive
CCCCCCCCCCCCCCCCn1cc[n+](C)c1	UBC13 inh 73 | Casp3 UBC13 ctr inactive | UBC13 conf 99
CCOC(=O)c1ccc(NC(=O)c2nc[nH]c2C(=O)NCC(=O)OC(C)(C)C)cc1	UBC13 inh 52 | Casp3 UBC13 ctr inactive | UBC13 conf inactive
NC(=O)c1nsc(C(=O)N(c2cccc(F)c2)C(C(=O)NC2CCCC2)c2ccc(O)cc2)c1N (stereo unspecified)	UBC13 inh 48 | Casp3 UBC13 ctr inactive | UBC13 conf 51
CCN1CCN(Cc2ccc(NC(=O)c3ccc(C)c(NC(=O)C(=O)c4c[nH]c5ccccc45)c3)cc2C(F)(F)F)CC1	UBC13 inh 53.1 | Casp3 UBC13 ctr inactive | UBC13 conf 95.9
COc1ccc(C[C@H]2CN3C(=NC[C@@H]3Cc3ccc(O)cc3)N2C[C@H](C)NC(=O)c2ccc(C)c(Br)c2)cc1	UBC13 inh 59.3 | Casp3 UBC13 ctr inactive | UBC13 conf 51.7
COCCNC(=S)NC1CC2CCCC(C1)N2Cc1cccs1 (stereo unspecified)	none
CCOC(=O)c1ccc(NC(=O)c2nc[nH]c2C(=O)NC2CCN(C(=O)OC(C)(C)C)CC2)cc1	UBC13 inh 92 | Casp3 UBC13 ctr inactive | UBC13 conf 92
CCC1=C([N+](=O)[O-])C(c2ccc3c(c2)OCO3)NC(=O)N1 (stereo unspecified)	none
COc1cc(-c2cc(C(=O)Nc3ccc(S(N)(=O)=O)cc3)c3ccccc3n2)cc(OC)c1OC	UBC13 inh 59.8 | Casp3 UBC13 ctr inactive | UBC13 conf 47.5
Cc1ccc(NC(=O)C2CCN(c3ncnc4c3nc3n4CCCCC3)CC2)cc1Cl	UBC13 inh 72.4 | Casp3 UBC13 ctr inactive | UBC13 conf 94.5
CCC1CN(S(=O)(=O)c2cc(-c3cc(C)no3)ccc2OC)c2cc(C)ccc2O1 (stereo unspecified)	none
Cc1cc(Sc2nnc(/N=C/N(C)C)s2)c2ccccc2n1	UBC13 inh 55 (no result: IDE act) | Casp3 UBC13 ctr inactive | UBC13 conf 65
O=C(NCCCN1CCN(c2ccc(F)cc2)CC1)C1CCCN(c2ncnc3c2nc2n3CCCCC2)C1 (stereo unspecified)	UBC13 inh 83 | Casp3 UBC13 ctr inactive | UBC13 conf 107
